Experimental data as given in ChEMBL document CHEMBL1811806, “Synthesis and biological evaluation of 4β-acrylamidopodophyllotoxin congeners as DNA damaging agents” (2011).

test system: MCF7; experiment: Cytotoxicity against human MCF7 cells after 48 hrs by sulforhodamine B assay; format: functional; details: MCF7, 48 h
How it was run: (§1)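 SRB growth assay, 48 h continuous exposure. Cells grown in DMEM with 10% FBS and 2 mM L-glutamine, plated at densities set by doubling time, preincubated 24 h at 37 °C, 5% CO2. Four concentrations (0.1, 1, 10, 100 µM) in triplicate wells. TCA fixation, 0.4% SRB staining, absorbance at 540 nm against 690 nm reference. GI50 from time-zero-corrected growth; repeated three times.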

| Structure (SMILES) | GI50 |
| --- | --- |
| COc1ccc(/C=C(/C(=O)N[C@@H]2c3cc4c(cc3[C@@H](c3cc(OC)c(OC)c(OC)c3)[C@H]3C(=O)OC[C@@H]32)OCO4)c2cc(OC)c(OC)c(OC)c2)c(F)c1 | 2400 nM |
| COc1cccc2c1C(=O)c1c(O)c3c(c(O)c1C2=O)C[C@@](O)(C(=O)CO)C[C@@H]3O[C@H]1C[C@H](N)[C@H](O)[C@H](C)O1 [DOXORUBICIN] | 130 nM |
| COc1cc(/C(=C\c2cccc([N+](=O)[O-])c2)C(=O)N[C@@H]2c3cc4c(cc3[C@@H](c3cc(OC)c(OC)c(OC)c3)[C@H]3C(=O)OC[C@@H]32)OCO4)cc(OC)c1OC | 2700 nM |
| COc1ccc(/C=C(/C(=O)N[C@@H]2c3cc4c(cc3[C@@H](c3cc(OC)c(OC)c(OC)c3)[C@H]3C(=O)OC[C@@H]32)OCO4)c2cc(OC)c(OC)c(OC)c2)cc1 | 2900 nM |
| COc1cc(/C(=C\c2ccc(O)c([N+](=O)[O-])c2)C(=O)N[C@@H]2c3cc4c(cc3[C@@H](c3cc(OC)c(OC)c(OC)c3)[C@H]3C(=O)OC[C@@H]32)OCO4)cc(OC)c1OC | 2700 nM |

test system: HOP-62; experiment: Cytotoxicity against human HOP62 cells after 48 hrs by sulforhodamine B assay; format: functional; details: HOP-62, 48 h; how it was run: as §1

| Structure (SMILES) | GI50 |
| --- | --- |
| COc1ccc(/C=C(/C(=O)N[C@@H]2c3cc4c(cc3[C@@H](c3cc(OC)c(OC)c(OC)c3)[C@H]3C(=O)OC[C@@H]32)OCO4)c2cc(OC)c(OC)c(OC)c2)c(F)c1 | 170 nM |
| COc1cccc2c1C(=O)c1c(O)c3c(c(O)c1C2=O)C[C@@](O)(C(=O)CO)C[C@@H]3O[C@H]1C[C@H](N)[C@H](O)[C@H](C)O1 [DOXORUBICIN] | 150 nM |
| COc1cc(/C(=C\c2cccc([N+](=O)[O-])c2)C(=O)N[C@@H]2c3cc4c(cc3[C@@H](c3cc(OC)c(OC)c(OC)c3)[C@H]3C(=O)OC[C@@H]32)OCO4)cc(OC)c1OC | 170 nM |
| COc1cc(/C(=C\c2ccc(O)c([N+](=O)[O-])c2)C(=O)N[C@@H]2c3cc4c(cc3[C@@H](c3cc(OC)c(OC)c(OC)c3)[C@H]3C(=O)OC[C@@H]32)OCO4)cc(OC)c1OC | 190 nM |

test system: A2780; experiment: Cytotoxicity against human A2780 cells after 48 hrs by sulforhodamine B assay; format: functional; details: A2780, 48 h; how it was run: as §1

| Structure (SMILES) | GI50 |
| --- | --- |
| COc1ccc(/C=C(/C(=O)N[C@@H]2c3cc4c(cc3[C@@H](c3cc(OC)c(OC)c(OC)c3)[C@H]3C(=O)OC[C@@H]32)OCO4)c2cc(OC)c(OC)c(OC)c2)c(F)c1 | 2700 nM |
| COc1cccc2c1C(=O)c1c(O)c3c(c(O)c1C2=O)C[C@@](O)(C(=O)CO)C[C@@H]3O[C@H]1C[C@H](N)[C@H](O)[C@H](C)O1 [DOXORUBICIN] | < 100 nM |
| COc1cc(/C(=C\c2cccc([N+](=O)[O-])c2)C(=O)N[C@@H]2c3cc4c(cc3[C@@H](c3cc(OC)c(OC)c(OC)c3)[C@H]3C(=O)OC[C@@H]32)OCO4)cc(OC)c1OC | 2500 nM |
| COc1ccc(/C=C(/C(=O)N[C@@H]2c3cc4c(cc3[C@@H](c3cc(OC)c(OC)c(OC)c3)[C@H]3C(=O)OC[C@@H]32)OCO4)c2cc(OC)c(OC)c(OC)c2)cc1 | 2500 nM |
| COc1cc(/C(=C\c2ccc(O)c([N+](=O)[O-])c2)C(=O)N[C@@H]2c3cc4c(cc3[C@@H](c3cc(OC)c(OC)c(OC)c3)[C@H]3C(=O)OC[C@@H]32)OCO4)cc(OC)c1OC | 2200 nM |

test system: not listed separately; experiment: Cytotoxicity against human DWD cells after 48 hrs by sulforhodamine B assay; format: functional; details: not given; how it was run: as §1

| Structure (SMILES) | GI50 |
| --- | --- |
| COc1ccc(/C=C(/C(=O)N[C@@H]2c3cc4c(cc3[C@@H](c3cc(OC)c(OC)c(OC)c3)[C@H]3C(=O)OC[C@@H]32)OCO4)c2cc(OC)c(OC)c(OC)c2)c(F)c1 | 190 nM |
| COc1cccc2c1C(=O)c1c(O)c3c(c(O)c1C2=O)C[C@@](O)(C(=O)CO)C[C@@H]3O[C@H]1C[C@H](N)[C@H](O)[C@H](C)O1 [DOXORUBICIN] | < 100 nM |
| COc1cc(/C(=C\c2cccc([N+](=O)[O-])c2)C(=O)N[C@@H]2c3cc4c(cc3[C@@H](c3cc(OC)c(OC)c(OC)c3)[C@H]3C(=O)OC[C@@H]32)OCO4)cc(OC)c1OC | < 100 nM |
| COc1ccc(/C=C(/C(=O)N[C@@H]2c3cc4c(cc3[C@@H](c3cc(OC)c(OC)c(OC)c3)[C@H]3C(=O)OC[C@@H]32)OCO4)c2cc(OC)c(OC)c(OC)c2)cc1 | 2300 nM |
| COc1cc(/C(=C\c2ccc(O)c([N+](=O)[O-])c2)C(=O)N[C@@H]2c3cc4c(cc3[C@@H](c3cc(OC)c(OC)c(OC)c3)[C@H]3C(=O)OC[C@@H]32)OCO4)cc(OC)c1OC | < 100 nM |

test system: ZR-75-1; experiment: Cytotoxicity against human ZR-75-1 cells after 48 hrs by sulforhodamine B assay; format: functional; details: ZR-75-1, 48 h; how it was run: as §1

| Structure (SMILES) | GI50 |
| --- | --- |
| COc1ccc(/C=C(/C(=O)N[C@@H]2c3cc4c(cc3[C@@H](c3cc(OC)c(OC)c(OC)c3)[C@H]3C(=O)OC[C@@H]32)OCO4)c2cc(OC)c(OC)c(OC)c2)c(F)c1 | 2500 nM |
| COc1cccc2c1C(=O)c1c(O)c3c(c(O)c1C2=O)C[C@@](O)(C(=O)CO)C[C@@H]3O[C@H]1C[C@H](N)[C@H](O)[C@H](C)O1 [DOXORUBICIN] | 110 nM |
| COc1ccc(/C=C(/C(=O)N[C@@H]2c3cc4c(cc3[C@@H](c3cc(OC)c(OC)c(OC)c3)[C@H]3C(=O)OC[C@@H]32)OCO4)c2cc(OC)c(OC)c(OC)c2)cc1 | 2900 nM |
| COc1cc(/C(=C\c2ccc(O)c([N+](=O)[O-])c2)C(=O)N[C@@H]2c3cc4c(cc3[C@@H](c3cc(OC)c(OC)c(OC)c3)[C@H]3C(=O)OC[C@@H]32)OCO4)cc(OC)c1OC | 180 nM |

test system: A549; experiment: Cytotoxicity against human A549 cells after 48 hrs by sulforhodamine B assay; format: functional; details: A549, 48 h; how it was run: as §1

| Structure (SMILES) | GI50 |
| --- | --- |
| COc1ccc(/C=C(/C(=O)N[C@@H]2c3cc4c(cc3[C@@H](c3cc(OC)c(OC)c(OC)c3)[C@H]3C(=O)OC[C@@H]32)OCO4)c2cc(OC)c(OC)c(OC)c2)c(F)c1 | 2100 nM |
| COc1cccc2c1C(=O)c1c(O)c3c(c(O)c1C2=O)C[C@@](O)(C(=O)CO)C[C@@H]3O[C@H]1C[C@H](N)[C@H](O)[C@H](C)O1 [DOXORUBICIN] | < 100 nM |
| COc1cc(/C(=C\c2cccc([N+](=O)[O-])c2)C(=O)N[C@@H]2c3cc4c(cc3[C@@H](c3cc(OC)c(OC)c(OC)c3)[C@H]3C(=O)OC[C@@H]32)OCO4)cc(OC)c1OC | 2400 nM |

test system: COLO 205; experiment: Cytotoxicity against human COLO205 cells after 48 hrs by sulforhodamine B assay; format: functional; details: COLO 205, 48 h; how it was run: as §1

| Structure (SMILES) | GI50 |
| --- | --- |
| COc1cccc2c1C(=O)c1c(O)c3c(c(O)c1C2=O)C[C@@](O)(C(=O)CO)C[C@@H]3O[C@H]1C[C@H](N)[C@H](O)[C@H](C)O1 [DOXORUBICIN] | < 100 nM |
| COc1ccc(/C=C(/C(=O)N[C@@H]2c3cc4c(cc3[C@@H](c3cc(OC)c(OC)c(OC)c3)[C@H]3C(=O)OC[C@@H]32)OCO4)c2cc(OC)c(OC)c(OC)c2)cc1 | 170 nM |
| COc1cc(/C(=C\c2ccc(O)c([N+](=O)[O-])c2)C(=O)N[C@@H]2c3cc4c(cc3[C@@H](c3cc(OC)c(OC)c(OC)c3)[C@H]3C(=O)OC[C@@H]32)OCO4)cc(OC)c1OC | 2000 nM |

test system: not listed separately; experiment: Cytotoxicity against human Gurav cells after 48 hrs by sulforhodamine B assay; format: functional; details: not given; how it was run: as §1

| Structure (SMILES) | GI50 |
| --- | --- |
| COc1ccc(/C=C(/C(=O)N[C@@H]2c3cc4c(cc3[C@@H](c3cc(OC)c(OC)c(OC)c3)[C@H]3C(=O)OC[C@@H]32)OCO4)c2cc(OC)c(OC)c(OC)c2)c(F)c1 | 180 nM |
| COc1cccc2c1C(=O)c1c(O)c3c(c(O)c1C2=O)C[C@@](O)(C(=O)CO)C[C@@H]3O[C@H]1C[C@H](N)[C@H](O)[C@H](C)O1 [DOXORUBICIN] | < 100 nM |
| COc1cc(/C(=C\c2cccc([N+](=O)[O-])c2)C(=O)N[C@@H]2c3cc4c(cc3[C@@H](c3cc(OC)c(OC)c(OC)c3)[C@H]3C(=O)OC[C@@H]32)OCO4)cc(OC)c1OC | 2100 nM |
| COc1ccc(/C=C(/C(=O)N[C@@H]2c3cc4c(cc3[C@@H](c3cc(OC)c(OC)c(OC)c3)[C@H]3C(=O)OC[C@@H]32)OCO4)c2cc(OC)c(OC)c(OC)c2)cc1 | 2200 nM |
| COc1cc(/C(=C\c2ccc(O)c([N+](=O)[O-])c2)C(=O)N[C@@H]2c3cc4c(cc3[C@@H](c3cc(OC)c(OC)c(OC)c3)[C@H]3C(=O)OC[C@@H]32)OCO4)cc(OC)c1OC | 190 nM |
